# Bioassay records (PubChem)
# GSTO1 inh = inhibitors of recombinant GSTO1, primary screen, counter-screen for RBBP9 inhibitor project, biochemical, fluorescence polarization; activity-based probe fluorescence polarization; inhibition, % at 5.96 µM; hit rate 1.1% among 300,000;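 active means inhibition above the campaign mean inhibition plus 3 SD, cut at about 35% in these data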;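 further: 0% = GSTO1-1 with DMSO and 100% = wells lacking GSTO1-1 enzyme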
# PAD4 FP inh = human PAD4 inhibitors, primary screen, biochemical, fluorescence polarization, 1536-well format | inhibition, % at 6.36 µM | recombinant PAD4, RCA probe fluorescence polarization | hit rate 0.41% among 330,000;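 active means percent inhibition above a cutoff equal to the mean of all tested compounds plus 3 SD, cut at about 15% in these data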;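 further: 0% = PAD4 with RCA probe and DMSO and 100% = probe without PAD4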
# Target sequence (Q9UM07 whole entry, looked up): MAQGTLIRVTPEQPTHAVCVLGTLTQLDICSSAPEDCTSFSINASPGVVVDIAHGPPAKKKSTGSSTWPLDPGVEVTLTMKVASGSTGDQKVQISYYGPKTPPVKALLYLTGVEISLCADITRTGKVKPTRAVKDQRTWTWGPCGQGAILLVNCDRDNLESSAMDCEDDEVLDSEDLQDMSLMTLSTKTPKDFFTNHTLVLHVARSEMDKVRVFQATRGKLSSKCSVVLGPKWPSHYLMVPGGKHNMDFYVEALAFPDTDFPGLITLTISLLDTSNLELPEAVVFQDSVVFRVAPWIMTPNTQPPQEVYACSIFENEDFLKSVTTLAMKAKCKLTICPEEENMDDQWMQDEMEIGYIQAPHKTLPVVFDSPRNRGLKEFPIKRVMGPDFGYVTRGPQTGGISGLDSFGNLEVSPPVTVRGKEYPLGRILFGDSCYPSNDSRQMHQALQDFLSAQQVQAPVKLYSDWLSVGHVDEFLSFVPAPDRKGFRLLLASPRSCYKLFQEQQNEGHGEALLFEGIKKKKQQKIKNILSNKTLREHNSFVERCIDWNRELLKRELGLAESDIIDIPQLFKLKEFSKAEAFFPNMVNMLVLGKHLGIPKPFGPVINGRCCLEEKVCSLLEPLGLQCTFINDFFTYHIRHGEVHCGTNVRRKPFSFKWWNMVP
# TDP2 inh = human TDP2 enzyme inhibitors, primary screen, biochemical, epi absorbance, recombinant enzyme. T5PNP hydrolysis, p-nitrophenol absorbance 415 nm. hit rate 0.34% among 370,000. inhibition, % at 12.8 µM;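 active means inhibition above the mean of all tested compounds plus 3 SD, set per campaign, cut at about 25% in these data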;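 further: 0% = DMSO with enzyme and 100% = buffer with substrate but no TDP2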
#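 Incubation: 2 h at 37 °C; Test system: recombinant human TDP2; Quantity: enzyme 120 nM; Read-out basis: percent inhibition; Medium: 50 mM Tris-HCl pH 7.5 with Mg2+, KCl, DTT, BSA; Repeats: single replicate; Compound: 12.8 µM single point, 1% DMSO; Signal: epi absorbance; Reagent: 5 mM T5PNP chromogenic substrate; Benchmarks: no-enzyme high, DMSO-plus-enzyme low.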
# eLon inh = inhibitors of E. coli Lon protease, primary screen, biochemical, fluorescence polarization; P0A9M0; purified E. coli Lon protease; inhibition, % at 7.94 µM; AID 602123, 2011; hit rate 0.42% among 360,000; in the data active means inhibition above about 13%, passing the limit was not always enough;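 further: 0% = enzyme with probe and DMSO and 100% = no enzyme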
# PRMT1 inh = PRMT1 methyltransferase inhibitors, primary screen, biochemical, fluorescence polarization | Protein arginine N-methyltransferase 1 (Homo sapiens), Q99873 | recombinant PRMT1, activity-based probe fluorescence polarization | inhibition, % at 2.79 µM | hit rate 1.3% among 370,000;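 active means inhibition above about 21% made by adding two undisclosed values, limit read from the data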
# E coli Lon conf = E. coli Lon protease inhibitor retest, confirmation, biochemical, fluorescence polarization | shares compounds with eLon inh | purified E. coli Lon | inhibition, % at 7.94 µM | hit rate 31% among 1,400; in the data active means inhibition above about 16%;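 further: 0% = enzyme with probe and DMSO and 100% = no enzyme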
# * hit, by the source's call; . = no result given; + = active, no number. A selection: hits, their analogues and other compounds. The true share with any hit is near 2.5%.
SMILES,GSTO1 inh,PAD4 FP inh,TDP2 inh,eLon inh,PRMT1 inh,E coli Lon conf
C[C@H](O)[C@@H]1CN2CCc3ccc(N4CCOCC4)cc3[C@@H]2C[C@@H]1N(C)CC1CCCCC1,.,.,-10.2,.,1.7,.
O=C1N[C@@H](Cc2ccccc2)C(=O)N2[C@H]1C[C@]1([C@]34C[C@H]5C(=O)N[C@@H](Cc6ccccc6)C(=O)N5[C@H]3N(S(=O)(=O)c3ccccc3)c3ccccc34)c3ccccc3N(S(=O)(=O)c3ccccc3)[C@H]21,-1.6,-6.8,-0.1,54.8*,-1.2,11.5
O=C(c1cccc(F)c1)N1CCCC(c2nc(-c3cccs3)no2)C1 (centres undefined),.,.,-3.7,.,-0.3,.
O=C(Cc1c(F)cccc1Cl)Nc1ccccc1-c1ccccc1,2.9,-0.2,-2.7,20.2*,1.6,-26.3
Clc1ccc(-c2nc3ccc(Cl)cn3c2Cc2ccsc2)cc1,.,.,-3.8,25.3*,-0.5,2.6
COc1cc(NC(=O)C2CCN(c3nnc(-n4cccc4)s3)CC2)cc(OC)c1,.,.,7.0,.,-1.8,.
COc1cc(NC(=O)c2ccccc2F)ccc1NC(=O)c1cc2ccccc2o1,.,.,-11.1,16.2*,0.2,3.4
O=C(CN1C(=O)c2ccccc2C1=O)Nc1ccccc1,6.0,-3.1,5.2,-2.8,-5.1,.
COc1ccc2c3c([nH]c2c1)[C@]1(CCNC=O)Nc2ccccc2C1=NCC3,.,.,4.2,.,1.6,.
CCCCC(=O)NC(=S)NNS(=O)(=O)c1ccccc1,1.2,-0.6,.,20.1*,.,-97.5
CCCCC1=CC2=C(c3ccco3)C(=O)C(C)(OC(=O)c3ccc(OC)cc3)C(=O)C2=CN1C(CO)CO (centres undefined),0.9,-2.5,6.9,31.2*,11.4,4.8
CC1(C)CC(=O)C(C(=S)Nc2ccccc2)=C(NC2CC(C)(C)NC(C)(C)C2)C1,4.2,-2.3,9.3,58.8*,-1.2,-1.3
COc1ccccc1N1CCN(C2=Nc3cccc4cccc2c34)CC1,-0.1,-0.2,4.8,-12.0,1.2,.
O=C(Nc1cccc(Cl)c1Cl)c1csc([C@@H]2O[C@H](CO)[C@H](O)[C@H](O)[C@H]2O)n1,.,.,-3.1,14.8*,-1.4,1.9
Cc1ccccc1Nc1nc(N)[nH]c(=O)c1N=O,.,.,-0.5,25.9*,1.5,-5.6
COc1ccc(CN2CCC(CNC(=O)NC(C)C)CC2)cc1,.,.,-18.7,.,-3.0,.
CC(=O)c1cc(-c2ccccc2)n(CC(=O)NCc2ccccc2Cl)c1C,.,.,7.6,.,-0.4,.
CCCN1CCN(S(=O)(=O)c2cn(C)nc2C)CC1,-0.4,3.7,-7.5,21.9*,16.1,14.2
Cc1cc(Br)cn2c(Cc3ccsc3)c(-c3ccccc3)nc12,.,.,2.0,23.8*,10.9,3.2
Cn1cc([N+](=O)[O-])c(C(=O)Nc2ccn(C34CC5CC(CC(C5)C3)C4)n2)n1,-5.1,-6.3,-8.5,30.7*,2.8,-10.8
COc1ccc(Nc2cccc3ccccc23)cc1,8.4,-4.5,-1.2,83.7*,6.3,2.2
O=C(NCCC(F)(F)F)c1cccc2c(-c3ccc(F)c(F)c3)coc12,.,.,-11.8,-1.8,4.5,.
CCC[C@H]1[C@@H](NCc2cccs2)CC[C@@]23CCCN2C(=O)CCC[C@@H]13,.,.,-12.8,.,-7.4,.
O=S1(=O)c2ccccc2-c2c(nnn2CC2CCCCC2)CN1C1CC1,.,.,-0.6,.,0.7,.
CO[C@H]([C@H](C)/C=C/N(C)C=O)[C@@H](C)C(=O)CC[C@H](C)[C@H](O)[C@H](C)[C@H]1OC(=O)/C=C/C(C)=C/C[C@H](O)C[C@@H]2C=CC[C@@H](C[C@H](OC)[C@@]3(CO3)[C@@H](OC)C[C@@H](OC)[C@@H]1C)O2,.,.,-5.5,.,-1.3,.
SMILES,GSTO1 inh,PAD4 FP inh,TDP2 inh,eLon inh,PRMT1 inh,E coli Lon conf
O=C(OCCN1CCN(C2CN(Cc3cn(Cc4ccc([N+](=O)[O-])cc4)nn3)S(=O)(=O)C2)CC1)c1cc2ccccc2o1 (centres undefined),.,.,10.7,.,3.1,.
CCc1nnc(NC(=O)C2c3ccccc3Oc3ccccc32)s1,-1.5,1.2,4.4,19.0*,-1.3,-31.9
CC(C)c1cc(C(=O)N/N=C/c2c[nH]c3ccccc23)n[nH]1,11.7,1.0,3.0,24.8*,2.1,-7.6
CCN(CC)S(=O)(=O)c1ccc(NC(=O)CC(NC(C)=O)c2ccccc2)cc1 (centres undefined),5.0,-0.5,6.7,16.8*,-2.7,-5.0
CN(Cc1cn(CC2CCCCC2)nn1)S(=O)(=O)c1ccccc1Br,.,.,4.0,.,2.3,.
CCCc1nc2ccc(Cl)cn2c1Cc1ccsc1,.,.,5.5,25.0*,8.8,6.5
CN(CCCOC(=O)c1cc2ccccc2o1)C1CN(Cc2cn(Cc3ccc([N+](=O)[O-])cc3)nn2)S(=O)(=O)C1 (centres undefined),.,.,-0.8,.,-0.9,.
CC(=O)Nn1cc2c(c1-c1ccccc1)c(=O)n(C)c(=O)n2C,-3.0,-1.5,2.5,-12.6,2.4,.
COC(=O)c1ccc(CC(=O)c2ccc(O)cc2O)o1,11.3,-2.7,.,-14.3,.,.
CC(C)C(NC(=O)[C@H](Cc1ccc(O)cc1)NC(=O)OC(C)(C)C)P(=O)(O)OC(Cc1ccccc1)C(=O)O (some centres undefined),.,.,2.7,.,3.5,.
CCOC(=O)CC1(CCc2ccccc2)Oc2ccccc2O1,.,.,-7.2,.,-4.0,.
CC(C)C(=O)NC(c1cccs1)c1cc([N+](=O)[O-])c2cccnc2c1O (centres undefined),-1.6,-9.1,.,-1.7,.,.
COc1cccc(NC(=O)COC(=O)c2ccc(F)cc2F)c1,-0.9,-3.9,5.9,-7.3,0.0,.
[O-][N+](=C(c1ccccc1)c1ccccc1)c1ccccc1,.,.,-0.5,-1.7,-2.1,.
CC1(C)CC(=O)C2=C(C1)OC1=C(C(=O)CC(C)(C)C1)C2c1ccc(O)cc1O,9.4,-5.3,-13.1,65.1*,78.2*,95.8*
Clc1ccccc1Cn1ccc2ccc(-c3ccc4ccn(Cc5ccccc5Cl)c4c3)cc21,.,.,14.7,.,5.2,.
O=C(NCCCN1CCCC1=O)c1ccc(NS(=O)(=O)c2ccccc2)cc1,9.6,-4.9,-8.5,10.9,-2.0,.
CCN1CCCCC(NC(=O)c2cc(OC)c(OC)c(OC)c2)C1=O (centres undefined),.,.,-9.7,.,-5.0,.
Cc1[nH]c(=O)[nH]c(=O)c1S(=O)(=O)N1CCN(c2ccccc2F)CC1,0.2,-0.8,6.9,43.6*,2.7,4.5
CCN(CC)C(=O)[C@H]1CC(CC(=O)NCCCN(C)C)C(=O)N2CCc3c([nH]c4ccc(OC)cc34)[C@]12C (some centres undefined),.,4.4,-8.2,+,3.1,-5.8
Cc1ccc2c(c1)C1CS(=O)(=O)N(C3CCCC3)C(=O)N1C2 (centres undefined),.,.,-3.2,.,-1.4,.
